Test results reported in ChEMBL document CHEMBL1122744, “2-Chloroethyl (methylsulfonyl)methanesulfonate and related (methylsulfonyl)methanesulfonates. Antineoplastic activity in vivo” (J Med Chem, 1984).

What was measured:
[1] = Ratio of number of 30-day survivors to the total treated mice at dose 50 mg/kg in exp4; 6/6; type: functional
Mus musculus [2] = test: Median survival time of the untreated control groups, in which there are no 30-day survivors at dose 50 mg/kg in exp4; type: functional
Mus musculus [3] = test: Change in weight by day 5, obtained by subtracting treated groups of animals minus control groups of animals at dose 15 mg/kg in exp3.; type: functional
In short: (§1)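 Mice were inoculated ip with 10^6 P388 leukemia cells on day 0 and weighed 19–22 g that day. Compound was given ip once daily on days 1–5, within about 5 min of preparing the solution or suspension, to groups of six (occasionally five). Thirty inoculated untreated mice served as controls. The value is the average weight change of treated mice minus that of controls on day 5.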

[4] = Ratio of number of 30-day survivors to the total treated mice at dose 33 mg/kg in exp4; 1/6; type: functional
[5] = Ratio of number of 60-day survivors to the total treated mice at dose 50 mg/kg in exp1; 2/6; type: functional
Mus musculus [6] = test: Median survival time of the untreated control groups, in which there are no 30-day survivors at dose 22 mg/kg in exp3; type: functional
Mus musculus [7] = test: Change in weight by day 5, obtained by subtracting treated groups of animals minus control groups of animals at dose 75 mg/kg in exp2.; type: functional; in short: as §1
Mus musculus [8] = test: Mortality by day 5 expressed as number of mice died to the total treated at dose 50 mg/kg in exp4; 0/6; type: ADME, organism-based; parameters: dose 50 mg/kg; conditions: in vivo
Mus musculus [9] = test: Change in weight by day 5, obtained by subtracting treated groups of animals minus control groups of animals at dose 100 mg/kg in exp2.; type: functional; in short: as §1
Mus musculus [10] = test: Median survival time of the treated control groups, in which there are no 30-day survivors at dose 15 mg/kg in exp3; type: functional
Mus musculus [11] = test: Median survival time of the untreated control groups, in which there are no 30-day survivors at dose 22 mg/kg in exp6; type: functional
Mus musculus [12] = test: Median survival time of the untreated control groups, in which there are no 30-day survivors at dose 75 mg/kg in exp2; type: functional
Mus musculus [13] = test: Median survival time of the treated control groups, in which there are no 30-day survivors at dose 100 mg/kg in exp2; type: functional
[14] = Ratio of median survival times for non-survivors at dose 22 mg/kg in exp4
Mus musculus [15] = test: Change in weight by day 5, obtained by subtracting treated groups of animals minus control groups of animals at dose 22 mg/kg in exp3.; type: functional; in short: as §1
Mus musculus [16] = test: Mortality by day 5 expressed as number of mice died to the total treated at dose 150 mg/kg in exp2; 5/5; type: ADME, organism-based; parameters: dose 150 mg/kg; conditions: in vivo
Mus musculus [17] = test: Median survival time of the treated control groups, in which there are no 30-day survivors at dose 50 mg/kg in exp5; type: functional
Mus musculus [18] = test: Mortality by day 5 expressed as number of mice died to the total treated at dose 75 mg/kg in exp2; 0/5; type: ADME, organism-based; parameters: dose 75 mg/kg; conditions: in vivo
Mus musculus [19] = test: Mortality by day 5 expressed as number of mice died to the total treated at dose 15 mg/kg in exp3; 0/5; type: ADME, organism-based; parameters: dose 15 mg/kg; conditions: in vivo
Mus musculus [20] = test: Change in weight by day 5, obtained by subtracting treated groups of animals minus control groups of animals at dose 100 mg/kg in exp8; type: functional; in short: as §1
[21] = Ratio of number of 60-day survivors to the total treated mice at dose 50 mg/kg in exp2; 0/5; type: functional
Mus musculus [22] = test: Median survival time of the treated control groups, in which there are no 30-day survivors at dose 50 mg/kg in exp6; type: functional
Mus musculus [23] = test: Median survival time of the treated control groups, in which there are no 30-day survivors at dose 33 mg/kg in exp5; type: functional
Mus musculus [24] = test: Change in weight by day 5, obtained by subtracting treated groups of animals minus control groups of animals at dose 22 mg/kg in exp4.
Mus musculus [25] = test: Mortality by day 5 expressed as number of mice died to the total treated at dose 33 mg/kg in exp3; 0/5; type: ADME, organism-based; parameters: dose 33 mg/kg; conditions: in vivo
Mus musculus [26] = test: Change in weight by day 5, obtained by subtracting treated groups of animals minus control groups of animals at dose 50 mg/kg in exp8; type: functional; in short: as §1
Mus musculus [27] = test: Median survival time of the untreated control groups, in which there are no 30-day survivors at dose 100 mg/kg in exp8; type: functional
Mus musculus [28] = test: Mortality by day 5 expressed as number of mice died to the total treated at dose 33 mg/kg in exp4; 0/6; type: ADME, organism-based; parameters: dose 33 mg/kg; conditions: in vivo
Mus musculus [29] = test: Mortality by day 5 expressed as number of mice died to the total treated at dose 50 mg/kg in exp8; 0/6; type: ADME, organism-based; parameters: dose 50 mg/kg; conditions: in vivo
Mus musculus [30] = test: Median survival time of the treated control groups, in which there are no 30-day survivors at dose 33 mg/kg in exp3; type: functional
[31] = Ratio of median survival times for non-survivors at dose 100 mg/kg in exp8*-toxic; type: functional
In short: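 Mice were inoculated ip with 10^6 P388 leukemia cells on day 0. Groups of six (occasionally five) were dosed ip qd on days 1–5 with fresh suspensions; 30 mice served as untreated controls. Deaths were recorded daily up to day 60. T/C% compares the median survival of treated non-survivors (<60 days) with the control median. Medians used grouped data when there were no 30-day survivors, otherwise ungrouped data. t = toxic.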

[32] = Ratio of median survival times for non-survivors at dose 33 mg/kg in exp6; type: functional
[33] = Ratio of median survival times for non-survivors at dose 50 mg/kg in exp8; type: functional
Mus musculus [34] = test: Mortality by day 5 expressed as number of mice died to the total treated at dose 33 mg/kg in exp6; 0/6; type: ADME, organism-based; parameters: dose 33 mg/kg; conditions: in vivo
Mus musculus [35] = test: Mortality by day 5 expressed as number of mice died to the total treated at dose 100 mg/kg in exp8*-Mortality was 3/6 by day 6; 2/6; type: ADME, organism-based; parameters: dose 100 mg/kg; conditions: in vivo
Mus musculus [36] = test: Median survival time of the treated control groups, in which there are no 30-day survivors at dose 33 mg/kg in exp2; type: functional
Mus musculus [37] = test: Median survival time of the untreated control groups, in which there are no 30-day survivors at dose 150 mg/kg in exp2; type: functional
Mus musculus [38] = test: Mortality by day 5 expressed as number of mice died to the total treated at dose 200 mg/kg in exp8; 6/6; type: ADME, organism-based; parameters: dose 200 mg/kg; conditions: in vivo
Mus musculus [39] = test: Mortality by day 5 expressed as number of mice died to the total treated at dose 50 mg/kg in exp1; 0/5; type: ADME, organism-based; parameters: dose 50 mg/kg; conditions: in vivo
Mus musculus [40] = test: Change in weight by day 5, obtained by subtracting treated groups of animals minus control groups of animals at dose 33 mg/kg in exp2.; type: functional; in short: as §1

CS(=O)(=O)CS(=O)(=O)OCCCl
Ratio [1]: 6
Median survival time (Mus musculus [2]): 10.5
Change in weight (Mus musculus [3]): -0.9
Ratio [4]: 1
Ratio [5]: 2
Median survival time (Mus musculus [6]): 11.1
Change in weight (Mus musculus [7]): -4.2
Mortality (Mus musculus [8]): 0
Change in weight (Mus musculus [9]): -4.1
Median survival time (Mus musculus [10]): 16
Median survival time (Mus musculus [11]): 13
Median survival time (Mus musculus [12]): 11.2
Median survival time (Mus musculus [13]): 22.5
Ratio [14]: 180
Change in weight (Mus musculus [15]): -1.3
Mortality (Mus musculus [16]): 5
Median survival time (Mus musculus [17]): 27
Mortality (Mus musculus [18]): 0
Mortality (Mus musculus [19]): 0
Change in weight (Mus musculus [20]): -6
Ratio [21]: 0
Median survival time (Mus musculus [22]): 43.5
Median survival time (Mus musculus [23]): 25.7
Change in weight (Mus musculus [24]): -1.2
Mortality (Mus musculus [25]): 0
Change in weight (Mus musculus [26]): -1.6
Median survival time (Mus musculus [27]): 11
Mortality (Mus musculus [28]): 0
Mortality (Mus musculus [29]): 0
Median survival time (Mus musculus [30]): 22
Ratio [31]: 55
Ratio [32]: 179
Ratio [33]: 273
Mortality (Mus musculus [34]): 0
Mortality (Mus musculus [35]): 2
Median survival time (Mus musculus [36]): 23.5
Median survival time (Mus musculus [37]): 11.2
Mortality (Mus musculus [38]): 6
Mortality (Mus musculus [39]): 0
Change in weight (Mus musculus [40]): -2.5
